Reference: ChEMBL document CHEMBL4706616, “Design, synthesis, and evaluation of substituted 2-acylamide-1,3-benzo[d]zole analogues as agents against MDR- and XDR-MTB” (Eur J Med Chem, 2021)
Values after ≈ are worked out from the molar mass of the structure shown.

Columns and labels:
[1] = tested on: Mycobacterium tuberculosis; assay: Antitubercular activity against Mycobacterium tuberculosis H37Rv assessed as bacterial growth inhibition by MABA; assay type: functional
HEK293 = assay: Cytotoxicity against human HEK293 cells assessed as reduction in cell viability incubated for 48 hrs by CCK8 assay; assay type: cell-based; conditions: HEK293, 48 h
[2] = AUC (0 to t) in Sprague-Dawley rat at 40 mg/kg, po measured upto 8 hrs by LC-MS/MS analysis; assay type: ADME, organism-based; set-up: route oral, dose 40 mg/kg, time <=8; conditions: in vivo
Summary of the method: (§1)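 Male SPF SD rats (180–220 g), fasted overnight, fed 4 h post-dose; single 40 mg/kg oral dose suspended in 5% DMSO/10% Solutol/85% water; n=3. Jugular blood at 0.25–8 h, plasma protein precipitated with MeOH containing internal standard, analysed by LC-MS/MS; AUC, Cmax, Tmax, MRT from plasma concentration data; mean ± SD.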

[3] = Tmax in Sprague-Dawley rat at 40 mg/kg, po measured upto 8 hrs by LC-MS/MS analysis; assay type: ADME, organism-based; conditions: in vivo; summary of the method: as §1
[4] = Mean residence time in Sprague-Dawley rat at 40 mg/kg, po measured upto 8 hrs by LC-MS/MS analysis; assay type: ADME, organism-based; conditions: in vivo; summary of the method: as §1
[5] = Cmax in Sprague-Dawley rat at 40 mg/kg, po measured upto 8 hrs by LC-MS/MS analysis; assay type: ADME, organism-based; set-up: route oral, dose 40 mg/kg, time <=8; conditions: in vivo; summary of the method: as §1
[6] = Selectivity index, ratio of IC50 for human HEK293 cells to MIC for Mycobacterium tuberculosis; assay type: toxicity; conditions: read-out: Selectivity Index
Summary of the method: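 Ratio of HEK-293 IC50 (µM) to anti-Mtb MIC (µM).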

Klebsiella pneumoniae [7] = assay: Antibacterial activity against ESBLs positive Klebsiella pneumoniae ATCC 700603 assessed as bacterial growth inhibition incubated for 18 hrs by agar dilution method; assay type: functional
[8] = tested on: Acinetobacter calcoaceticus; assay: Antibacterial activity against Acinetobacter calcoaceticus ATCC 19606 assessed as bacterial growth inhibition incubated for 18 hrs by agar dilution method; assay type: functional
Enterococcus faecium = assay: Antibacterial activity against vancomycin-resistant Enterococcus faecium ATCC 700221 assessed as bacterial growth inhibition incubated for 18 hrs by agar dilution method; assay type: functional
Staphylococcus aureus [9] = assay: Antibacterial activity against methicillin-resistant Staphylococcus aureus ATCC 33591 assessed as bacterial growth inhibition incubated for 18 hrs by agar dilution method; assay type: functional
Pseudomonas aeruginosa = assay: Antibacterial activity against Pseudomonas aeruginosa ATCC 27853 assessed as bacterial growth inhibition incubated for 18 hrs by agar dilution method; assay type: functional
[10] = Acute toxicity in BALB/c mouse at 1000 mg/kg, po measured after 7 days; assay type: organism-based; conditions: in vivo, 168 h, time 7 day
Summary of the method: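 SPF female BALB/c mice, 18–22 g, groups of six; single 1000 mg/kg oral gavage in 0.5% CMC-Na; housed at 20–24°C; surviving mice counted over the observation period (14 days per methods, 7 days per results text).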

Enterococcus faecalis = assay: Antibacterial activity against Vancomycin-susceptible Enterococcus faecalis ATCC 29212 assessed as bacterial growth inhibition incubated for 18 hrs by agar dilution method; assay type: functional
Escherichia coli = assay: Antibacterial activity against ESBLs negative Escherichia coli ATCC 25922 assessed as bacterial growth inhibition incubated for 18 hrs by agar dilution method; assay type: functional
[11] = tested on: Staphylococcus epidermidis; assay: Antibacterial activity against methicillin-sensitive Staphylococcus epidermidis ATCC 12228 assessed as bacterial growth inhibition incubated for 18 hrs by agar dilution method; assay type: functional
Klebsiella pneumoniae [12] = assay: Antibacterial activity against ESBLs negative Klebsiella pneumoniae 7 assessed as bacterial growth inhibition incubated for 18 hrs by agar dilution method; assay type: functional
Staphylococcus aureus [13] = assay: Antibacterial activity against methicillin-sensitive Staphylococcus aureus ATCC 29213 assessed as bacterial growth inhibition incubated for 18 hrs by agar dilution method; assay type: functional

Row | SMILES | MIC [1] [µM] | IC50 (HEK293) [µM] | other results
1 | O=C(Nc1nc2ccccc2o1)c1ccc(Cl)s1 | 14.3 (≈ 4 µg/mL) | – | –
2 | Cc1nnsc1C(=O)Nc1nc2cc(-c3cccnc3)ccc2o1 | 2.96 (≈ 0.999 µg/mL) | 54.9 | –
3 | Cc1nnsc1C(=O)Nc1nc2c(-c3ccccn3)cccc2o1 | 23.7 (≈ 8 µg/mL) | – | –
4 | Cc1nnsc1C(=O)Nc1nc2c(ccc3cccnc32)o1 | 103 (≈ 32 µg/mL) | – | –
5 | Cc1nnsc1C(=O)Nc1nc2ccc(Cl)cc2o1 | 0.42 (≈ 0.124 µg/mL) | 7.14 | –
6 | Cc1nnsc1C(=O)Nc1nc2cc(F)ccc2o1 | 0.45 (≈ 0.125 µg/mL) | 42 | –
7 | Cc1nnsc1C(=O)Nc1nc2c(Oc3ncccn3)cccc2o1 | 2.82 (≈ 0.999 µg/mL) | > 100 | AUC(0-t) at 8 h [2]: 38 ng·h/mL; Tmax [3]: 2.83 h; MRT [4]: 4.12 h; Cmax [5]: 6.93 ng/mL; selectivity ratio [6]: > 18
8 | Cc1nnsc1C(=O)Nc1nc2c(OCc3ccccn3)cccc2o1 | 5.44 (≈ 2 µg/mL) | 61.8 | –
9 | Cc1nnsc1C(=O)Nc1nc2cc(Br)ccc2o1 | 2.95 (≈ 1 µg/mL) | 45 | –
10 | COC(=O)c1ccc(-c2ccc3oc(NC(=O)c4snnc4C)nc3c2)cc1 | 1.27 (≈ 0.501 µg/mL) | – | –
11 | O=C(Nc1nc2ccccc2o1)c1ccco1 | 17.5 (≈ 4 µg/mL) | > 100 | –
12 | Cc1nnsc1C(=O)Nc1nc2cc(C(C)(C)C)ccc2o1 | 0.4 (≈ 0.127 µg/mL) | 6.73 | MIC (Klebsiella pneumoniae [7]): > 405 µM; MIC [8]: > 405 µM; MIC (Enterococcus faecium): 12.6 µM (≈ 4 µg/mL); MIC (Staphylococcus aureus [9]): 6.32 µM (≈ 2 µg/mL); MIC (Pseudomonas aeruginosa): > 405 µM; AUC(0-t) at 8 h [2]: 24800 ng·h/mL; Activity [10]: Non-Toxic; Tmax [3]: ≥ 8 h; MIC (Enterococcus faecalis): 12.6 µM (≈ 4 µg/mL); MRT [4]: 5.26 h; MIC (Escherichia coli): > 405 µM; Cmax [5]: 6840 ng/mL; MIC [11]: 6.32 µM (≈ 2 µg/mL); selectivity ratio [6]: 17; MIC (Klebsiella pneumoniae [12]): > 405 µM; MIC (Staphylococcus aureus [13]): 6.32 µM (≈ 2 µg/mL)
13 | Cc1nnsc1C(=O)Nc1nc2cc(-c3ccccn3)ccc2o1 | 0.74 (≈ 0.25 µg/mL) | > 100 | MIC (Klebsiella pneumoniae [7]): > 379 µM; MIC [8]: > 379 µM; MIC (Enterococcus faecium): 5.93 µM (≈ 2 µg/mL); MIC (Staphylococcus aureus [9]): 1.48 µM (≈ 0.499 µg/mL); MIC (Pseudomonas aeruginosa): > 379 µM; AUC(0-t) at 8 h [2]: 27800 ng·h/mL; Activity [10]: Non-Toxic; Tmax [3]: ≥ 8 h; MIC (Enterococcus faecalis): 11.9 µM (≈ 4 µg/mL); MRT [4]: 5.59 h; MIC (Escherichia coli): > 379 µM; Cmax [5]: 9050 ng/mL; MIC [11]: 2.96 µM (≈ 0.999 µg/mL); selectivity ratio [6]: > 270; MIC (Klebsiella pneumoniae [12]): > 379 µM; MIC (Staphylococcus aureus [13]): 5.93 µM (≈ 2 µg/mL)
14 | Cc1nnsc1C(=O)Nc1nc2cc(-c3cnn(C)c3)ccc2o1 | 1.47 (≈ 0.5 µg/mL) | – | –
15 | Cc1ccc2oc(NC(=O)c3snnc3C)nc2c1 | 1.82 (≈ 0.499 µg/mL) | 21.9 | –
16 | COC(=O)c1ccc2oc(NC(=O)c3snnc3C)nc2c1 | 3.14 (≈ 1 µg/mL) | – | –
17 | Cc1nnsc1C(=O)Nc1nc2cc(N3CCOCC3)ccc2o1 | 11.6 (≈ 4 µg/mL) | 18.3 | –

Row | SMILES | MIC [1] [µM] | IC50 (HEK293) [µM] | other results
18 | Cc1nnsc1C(=O)Nc1nc2ccccc2[nH]1 | 30.9 (≈ 8 µg/mL) | > 100 | –
19 | Cc1nnsc1C(=O)Nc1nc2c(ccc3ccccc32)o1 | 103 (≈ 32 µg/mL) | 80.9 | –
20 | Cc1nnsc1C(=O)Nc1nc2cc(Cl)ccc2o1 | 0.42 (≈ 0.124 µg/mL) | 6.65 | Activity [10]: Non-Toxic; selectivity ratio [6]: 4
21 | Cc1nnsc1C(=O)Nc1nc2c(Br)cccc2o1 | 1.47 (≈ 0.499 µg/mL) | 10.6 | –
22 | O=C(Nc1nc2ccccc2o1)c1cccs1 | 16.4 (≈ 4 µg/mL) | 81.9 | –
23 | Cc1nnsc1C(=O)Nc1nc2ccccc2s1 | 28.9 (≈ 8 µg/mL) | > 100 | –
24 | Cc1nnsc1C(=O)Nc1nc2ccccc2o1 | 0.48 (≈ 0.125 µg/mL) | 19.6 | –
25 | Cc1nnsc1C(=O)Nc1nc2cc(-c3ccncc3)ccc2o1 | 1.48 (≈ 0.499 µg/mL) | – | –
26 | Cc1nnsc1C(=O)Nc1nc2ncccc2o1 | 7.66 (≈ 2 µg/mL) | 15.2 | –
27 | Cc1nnsc1C(=O)Nc1nc2c(ccc3ncccc32)o1 | 103 (≈ 32 µg/mL) | 59 | –
28 | Cc1nnsc1C(=O)Nc1nc2ccc(C(C)(C)C)cc2o1 | 3.16 (≈ 1 µg/mL) | 2.42 | –
29 | O=C(Nc1nc2ccccc2o1)c1ccccc1 | 269 (≈ 64 µg/mL) | > 100 | –
30 | CC[C@@H](CO)NCCN[C@@H](CC)CO [ETHAMBUTOL] | < 2.45 | – | –
31 | NNC(=O)c1ccncc1 [ISONIAZID] | < 3.65 | – | –
32 | CO[C@H]1/C=C/O[C@@]2(C)Oc3c(C)c(O)c4c(O)c(c(/C=N/N5CCN(C)CC5)c(O)c4c3C2=O)NC(=O)/C(C)=C\C=C\[C@H](C)[C@H](O)[C@@H](C)[C@@H](O)[C@@H](C)[C@H](OC(C)=O)[C@@H]1C [RIFAMPIN] | < 0.61 | – | –
33 | CN[C@@H]1[C@H](O[C@H]2[C@H](O[C@H]3[C@H](O)[C@@H](O)[C@H](N=C(N)N)[C@@H](O)[C@@H]3N=C(N)N)O[C@@H](C)[C@]2(O)C=O)O[C@@H](CO)[C@H](O)[C@H]1O [STREPTOMYCIN] | < 0.69 | – | –
